Laboratory results reported in paper PMC11906766 (Scientific Reports, 2025).

Assays:
hMAO-A = molecular target: T1, hMAO-A (Homo sapiens, UniProt P21397); assay: hMAO-A inhibition assay; assay type: biochemical
T1 sequence (P21397 1-527): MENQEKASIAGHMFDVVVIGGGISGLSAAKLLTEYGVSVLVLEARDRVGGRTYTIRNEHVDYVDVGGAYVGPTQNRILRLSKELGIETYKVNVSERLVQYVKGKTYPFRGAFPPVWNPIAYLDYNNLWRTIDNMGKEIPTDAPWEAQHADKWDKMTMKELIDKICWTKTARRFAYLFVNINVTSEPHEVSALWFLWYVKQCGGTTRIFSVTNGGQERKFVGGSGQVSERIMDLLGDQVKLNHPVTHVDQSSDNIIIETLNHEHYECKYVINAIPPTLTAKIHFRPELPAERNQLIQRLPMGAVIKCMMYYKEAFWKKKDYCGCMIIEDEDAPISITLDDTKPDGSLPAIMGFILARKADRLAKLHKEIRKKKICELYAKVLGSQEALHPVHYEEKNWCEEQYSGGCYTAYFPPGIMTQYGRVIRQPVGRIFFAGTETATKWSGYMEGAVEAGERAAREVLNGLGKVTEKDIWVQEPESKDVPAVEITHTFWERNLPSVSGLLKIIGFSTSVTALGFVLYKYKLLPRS

hMAO-B = molecular target: T2, hMAO-B (Homo sapiens, UniProt P27338); assay: hMAO-B inhibition assay; assay type: biochemical; settings: for inhibition at 1 µM: read-out: hMAO-B Inhibition (%), at 1 µM
T2 sequence (P27338 1-520): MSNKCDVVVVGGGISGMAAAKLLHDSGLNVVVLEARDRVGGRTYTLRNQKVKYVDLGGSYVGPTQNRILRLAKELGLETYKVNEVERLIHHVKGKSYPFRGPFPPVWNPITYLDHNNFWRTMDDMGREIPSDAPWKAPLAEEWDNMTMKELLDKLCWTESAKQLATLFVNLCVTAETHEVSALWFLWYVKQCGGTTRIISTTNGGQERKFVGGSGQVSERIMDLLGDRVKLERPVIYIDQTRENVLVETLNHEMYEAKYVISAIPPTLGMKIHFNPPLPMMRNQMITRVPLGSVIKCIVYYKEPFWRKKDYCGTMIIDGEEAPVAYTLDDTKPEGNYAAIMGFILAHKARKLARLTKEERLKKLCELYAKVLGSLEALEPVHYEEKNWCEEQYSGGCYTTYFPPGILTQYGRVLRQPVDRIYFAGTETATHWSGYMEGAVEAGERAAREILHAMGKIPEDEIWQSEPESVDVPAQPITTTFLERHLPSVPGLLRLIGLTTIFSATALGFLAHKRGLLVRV

LPS-stimulated BV2 cells = assay: NO, TNF-α and IL-1β production in LPS-stimulated BV2 microglial cells; assay type: cell-based; settings: LPS 100 ng/mL, 24 h
In short: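 BV2 microglia were grown 48 h at 37 °C, then pre-treated with test compound for 6 h at 37 °C under 5% CO2, with 0.5% DMSO as vehicle. Medium was replaced by DMEM containing LPS 100 ng/mL (final) for 24 h at 37 °C. NO in the medium was measured with a nitric oxide assay kit; TNF-α and IL-1β by ELISA. Data are mean ± SD of ≥3 independent experiments, compared by Student's t-test.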

Row | Compound | IC50 (hMAO-A) | inhibition at 1 µM (hMAO-B) | also measured
1 | COc1ccc(/C=C/C(=O)c2cccs2)cc1OC [Compound 10, (E)−3-(3,4-dimethoxyphenyl)−1-(thiophen-2-yl)prop-2-en-1-one] | > 40 µM | < 5% | 
2 | COc1ccc(/C=C/C(=O)c2ccc(Br)s2)cc1OC [Compound 18, (E)−1-(5-bromothiophen-2-yl)−3-(3,4-dimethoxyphenyl)prop-2-en-1-one] | > 40 µM | 12.3% | 
3 | COc1ccc(/C=C/C(=O)c2cccs2)cc1O [Compound 11, (E)−3-(3-hydroxy-4-methoxyphenyl)−1-(thiophen-2-yl)prop-2-en-1-one] | > 40 µM | 16.6% | 
4 | O=C(C=Cc1ccccc1)c1ccccc1 [Compound 1, 1,3-diphenyl-2-propen-1-one, reference compound] | > 40 µM |  | 
5 | COc1ccc(/C=C/C(=O)c2ccc[nH]2)cc1O [Compound 22, (E)−3-(3-hydroxy-4-methoxyphenyl)−1-(1H-pyrrol-2-yl)prop-2-en-1-one] | > 40 µM | < 5% | 
6 | COc1ccc(/C=C/C(=O)c2ccco2)cc1O [Compound 20, (E)−1-(furan-2-yl)−3-(3-hydroxy-4-methoxyphenyl)prop-2-en-1-one] | > 40 µM | < 5% | 
7 | COc1ccc(/C=C/C(=O)c2cccs2)cc1 [Compound 9, (E)−3-(4-methoxyphenyl)−1-(thiophen-2-yl)prop-2-en-1-one] | > 40 µM | 51.7% | 
8 | O=C(/C=C/c1ccccc1)c1cccs1 [Compound 2, (E)−3-phenyl-1-(thiophen-2-yl)prop-2-en-1-one] | > 40 µM | 23.8% | IC50 (hMAO-B): 10.6 ± 1.4 µM; Selectivity Index (SI) (hMAO-B; SI = IC50 (hMAO-A) / IC50 (hMAO-B)): > 3
9 | lipopolysaccharide [LPS] |  |  | level of IL-1β compared to the control group (LPS-stimulated BV2 cells): 30.4 fold; level of NO compared to the control group (LPS-stimulated BV2 cells): 11.4 fold; level of TNF-α compared to the control group (LPS-stimulated BV2 cells): 26.3 fold
10 | O=C(/C=C/c1ccc2ccccc2c1)c1cccs1 [Compound 8, (E)−3-(naphthalen-2-yl)−1-(thiophen-2-yl)prop-2-en-1-one] | > 40 µM | 27% | 
11 | COc1ccc(/C=C/C(=O)c2ccc(C)o2)cc1O [Compound 21, (E)−3-(3-hydroxy-4-methoxyphenyl)−1-(5-methylfuran-2-yl)prop-2-en-1-one] | > 40 µM | < 5% | 
12 | COc1ccc(/C=C/C(=O)c2ccc(C)s2)cc1O [Compound 19, (E)−3-(3-hydroxy-4-methoxyphenyl)−1-(5-methylthiophen-2-yl)prop-2-en-1-one] | > 40 µM | 28.2% | 
13 | COc1ccc(/C=C/C(=O)c2ccc(Cl)s2)cc1OC [Compound 16, (E)−1-(5-chlorothiophen-2-yl)−3-(3,4-dimethoxyphenyl)prop-2-en-1-one] | > 40 µM | 14.5% | 
